# Experimental data as given in publication PMC8217219 (Bone, 2021).
# Key:
# MC3T3 cells [1] = assay: Hoechst staining; assay type: cell-based; conditions: subconfluent MC3T3 cells, 100μM, 3 days
# Procedure, shortened: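 Subconfluent, proliferating MC3T3-E1 (sc4) cells were exposed to test compound at 1, 10 or 100 μM for 3 days. Cells were washed with PBS, covered with 0.1X Tris-EDTA, frozen at −80°C for at least 2 h and thawed at room temperature. They were then stained 15 min in the dark with Hoechst 33258 (0.5 μg/ml in 0.3 M NaCl, 5 mM Tris, pH 8.0). Fluorescence was read at 340/460 and fit to a DNA standard curve. Values were normalized to DMSO control (1:100 dilution); n = 3.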
# MC3T3 cells [2] = assay: Live/Dead cytotoxicity assay; assay type: cell-based; conditions: subconfluent MC3T3 cells, 100μM, 3 days
# Procedure, shortened: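 Viability was scored in subconfluent MC3T3-E1 (sc4) cultures after 3 days with test compound at 1, 10 or 100 μM. Medium was removed and cells were incubated 20 min with calcein-AM and ethidium homodimer-1 in PBS. Live-cell fluorescence was read at 465/540 nm. Values were normalized to DMSO-treated control (1:100 dilution).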
# H3K27me3 = assay: Western blot of cellular H3K27me3 levels; assay type: cell-based, mouse; conditions: MC3T3 cells, single dose 1μM, 24 hour treatment, relative to Gapdh
# MC3T3 cells [3] = assay: Alizarin red staining; assay type: cell-based, mouse; conditions: for osteogenic boosting (calcium deposition, alizarin red) / mineralization (alizarin red staining, percent coverage area): 5μM, day 18; for osteogenic boosting (calcium deposition, alizarin red): Ezh2 overexpressing MC3T3 cells; for mineralization (alizarin red staining, percent coverage area): control MC3T3 cells (empty vector)
# MC3T3 cells [4] = assay: RT-qPCR of osteogenic genes; assay type: cell-based, mouse; conditions: for osteogenic markers (mRNA) / expression of bone-related genes: 5μM; for expression of bone-related genes: combined with Ezh2 siRNA knockdown, days five and ten
# [5] = cited from earlier work
# MC3T3 cells [6] = assay: Alkaline phosphatase; assay type: cell-based, mouse; conditions: day six; for alkaline phosphatase (Alpl) enzymatic activity: MC3T3 cells, optimal doses (40μM CPI-169, 5μM all others), vs vehicle
# MC3T3 cells [7] = assay: MTS metabolic activity assay; assay type: cell-based; conditions: subconfluent MC3T3 cells, 10μM, 3 days
# Procedure, shortened: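 Subconfluent MC3T3-E1 (sc4) cells were given test compound at 1, 10 or 100 μM for 3 days. The MTS reagent was used per kit protocol and absorbance was read at 490 nm. Metabolic activity was expressed relative to DMSO-treated control (1:100 dilution).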
# [8] = 5μM day two to five, combined with Ezh2 siRNA knockdown, day 24
# [9] = MC3T3 cell differentiation, day ten
# [10] = MC3T3 cells overexpressing Ezh2, day ten
compound,measurement,setting,value
CC[C@H](C)n1cc(C)c2c(C(=O)NCc3c(C)cc(C)[nH]c3=O)cc(-c3ccc(N4CCNCC4)nc3)cc21 [GSK126],cell numbers (Hoechst staining),MC3T3 cells [1],significant reductions
same,fraction of living cells (live/dead staining),MC3T3 cells [2],significant reductions
same,reduction in H3K27me3,H3K27me3,2–3 fold
same,ECM mineralization (alizarin red),MC3T3 cells [3]; [8],enhances ECM mineralization
same,"osteogenic boosting (calcium deposition, alizarin red)",MC3T3 cells [3],not observed
same,"mineralization (alizarin red staining, percent coverage area)",MC3T3 cells [3],accelerated mineralization and more intense alizarin red staining
same,osteogenic markers (mRNA),MC3T3 cells [4]; [9],highly effective at increasing osteogenic markers
same,osteogenic markers (mRNA),MC3T3 cells [4]; [10],not when cells overexpress Ezh2
same,expression of bone-related genes,MC3T3 cells [4],co-stimulates expression of bone-related genes
same,"adverse effects in other tissues and organs (e.g., spleen, liver)",[5]; adult mice (8–12 weeks) ref 29,no adverse effects
same,bone anabolic effect,[5]; adult mice (8–12 weeks) ref 29,modestly bone anabolic
same,bone accrual,[5]; normal and ovariectomized mice ref 29,effective for stimulation of bone accrual
CCS(=O)(=O)N1CCC([C@@H](C)n2c(C)c(C(=O)NCc3c(OC)cc(C)[nH]c3=O)c3ccccc32)CC1 [CPI-169],cell numbers (Hoechst staining),MC3T3 cells [1],not observed
same,fraction of living cells (live/dead staining),MC3T3 cells [2],not observed
same,optimal dose,"MC3T3 cells [3]; MC3T3 cells, 2X dose, from alizarin red quantitation (Fig. 4, red arrows)",40 µM
same,alkaline phosphatase (Alpl) enzymatic activity,MC3T3 cells [6],~three fold stimulation
CCCc1cc(C)[nH]c(=O)c1CNC(=O)c1cc(-c2ccc(N3CCN(C(C)C)CC3)nc2)cc2c1cnn2C(C)C [UNC1999],cell numbers (Hoechst staining),MC3T3 cells [1],significant reductions
same,fraction of living cells (live/dead staining),MC3T3 cells [2],significant reductions
same,reduction in H3K27me3,H3K27me3,> 5 fold
same,ECM mineralization (alizarin red),"MC3T3 cells [3]; MC3T3 cells, optimal doses for first six days, day 24 and day 28",except UNC1999
same,alkaline phosphatase (Alpl) enzymatic activity,MC3T3 cells [6],except for UNC1999
CCN(c1cc(-c2ccc(CN3CCOCC3)cc2)cc(C(=O)NCc2c(C)cc(C)[nH]c2=O)c1C)C1CCOCC1 [EPZ-6438],metabolic activity (MTS),MC3T3 cells [7],less harmful to metabolic cell activity
same,cell numbers (Hoechst staining),MC3T3 cells [1],significant reductions
same,fraction of living cells (live/dead staining),MC3T3 cells [2],significant reductions
same,reduction in H3K27me3,H3K27me3,> 5 fold
same,alizarin red staining compared with GSK126 co-treatment,"MC3T3 cells [3]; 5μM combined with Ezh2 siRNA, day 24",more robust staining
same,ECM mineralization (alizarin red),MC3T3 cells [3]; [8],enhances ECM mineralization
same,"osteogenic boosting (calcium deposition, alizarin red)",MC3T3 cells [3],not observed
same,"mineralization (alizarin red staining, percent coverage area)",MC3T3 cells [3],accelerated mineralization and more intense alizarin red staining
same,osteogenic markers (mRNA),MC3T3 cells [4]; [9],highly effective at increasing osteogenic markers
same,osteogenic markers (mRNA),MC3T3 cells [4]; [10],not when cells overexpress Ezh2
same,expression of bone-related genes,MC3T3 cells [4],co-stimulates expression of bone-related genes
Cc1cc(C)c(CNC(=O)c2cc(-c3ccc(N4CCN(C)CC4)nc3)cc3c2c(C)cn3C(C)C)c(=O)[nH]1 [GSK503],cell numbers (Hoechst staining),MC3T3 cells [1],significant reductions
same,fraction of living cells (live/dead staining),MC3T3 cells [2],significant reductions
same,reduction in H3K27me3,H3K27me3,> 5 fold
Cc1cc(C)c(CN2CCc3c(Cl)cc(-c4c(C)noc4C)c(Cl)c3C2=O)c(=O)[nH]1 [PF-06726304],cell numbers (Hoechst staining),MC3T3 cells [1],significant reductions
same,fraction of living cells (live/dead staining),MC3T3 cells [2],significant reductions
CCC(CC)n1ccc2c(C(=O)NCc3c(C)cc(C)[nH]c3=O)cc(C#N)cc21 [EI1],metabolic activity (MTS),MC3T3 cells [7],less harmful to metabolic cell activity
same,cell numbers (Hoechst staining),MC3T3 cells [1],not observed
same,fraction of living cells (live/dead staining),MC3T3 cells [2],not observed
same,reduction in H3K27me3,H3K27me3,2–3 fold
"C[S+](C)[O-] [DMSO, dimethyl sulfoxide]",Alpl enzymatic activity,MC3T3 cells [6]; low (0.05%) and high (0.4%) doses vs osteogenic medium (OM),enhance Alpl enzymatic activity
same,"mRNA levels of osteoblast differentiation markers (Alpl, Sp7, Ibsp, Phospho1)","MC3T3 cells [4]; 0.05% DMSO or 0.4% DMSO vs no DMSO, osteogenic medium, six days",significantly elevated
same,expression of late marker Bglap,"MC3T3 cells [4]; DMSO 0.05% or 0.4% in osteogenic media, day ten",did not show compelling changes
